Bioassay records as filed in PubChem BioAssay.
RanGTP-Impb inh: inhibitors of RanGTP-importin-beta interaction, primary screen, biochemical, FRET, CFP-Ran, YFP-importin-beta, homogeneous; cell-free CFP-Ran/YFP-importin-beta FRET ratio; inhibition, % (concentration not given with the values); 1.1% of 300,000 active;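 active = more than half of the replicate wells show a fall in the fluorescence ratio signal beyond about 16%, limit read from the data, passing the limit was not always enough; inconclusive = exactly half of the replicate wells pass the set limit; inactive = fewer than half of replicates pass the limit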
M18AAP inhibitor: blocks P. falciparum M18 aspartyl aminopeptidase | AID 1822 | inhibition, % at 7.35 µM | recombinant PfM18AAP, H-Glu-NHMec fluorogenic cleavage | 1.2% of 290,000 active;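 active = inhibition above the campaign mean inhibition over all tested compounds plus 3 SD, cut at about 28% in these data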
Runt-SMMHC FRET: inhibitors of human RUNX1 Runt domain binding to CBFb-SMMHC; 0.74% of 220,000 active; Q01196+Q13951; inhibition, % at 20 µM; Cerulean-Runt/Venus-CBFb-SMMHC FRET ratio 530/480, 1 h;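 active = mean inhibition across duplicate retests at 20 µM reaching about 50%, limit read from the data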;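 also: inhibitors lower the FRET ratio by blocking Runt binding to CBFb-SMMHC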
RBBP9 inh: human RBBP9 hydrolase inhibition. 0.2% of 220,000 active. AID 1515. O75884. recombinant RBBP9, FP-Rh probe fluorescence polarization. inhibition, % at 7.94 µM;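 active = inhibition above the campaign mean of all tested compounds plus 3 SD, cut at about 14% in these data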
Target sequence (O75884 whole entry, looked up): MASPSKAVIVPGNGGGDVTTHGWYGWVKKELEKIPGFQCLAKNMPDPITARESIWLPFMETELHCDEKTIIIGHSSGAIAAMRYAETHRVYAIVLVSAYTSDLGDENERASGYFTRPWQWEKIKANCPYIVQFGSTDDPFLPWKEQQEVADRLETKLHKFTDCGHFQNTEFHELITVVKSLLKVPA
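Controls: DMSO-treated enzyme wells and wells lacking RBBP9 | Material: RBBP9 protein | Technique: Fluorescence polarization | Replication: Single well per compound, no replicates | Buffer or medium: Tris-NaCl-Pluronic buffer, pH 8.0 | Timing: 30 min compound preincubation, 45 min probe labeling, 25 °C | Read-out basis: Percent inhibition from mP, scaled between DMSO and no-protein wells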
Hck-Nef inh: inhibitors of human Hck kinase activated by Nef | Recombinant Hck-YEEI plus Nef, Z-Lyte FRET kinase assay | P08631 | inhibition, % at 20 µM | 0.68% of 220,000 active;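 active = Hck-Nef kinase inhibition above about 50%, limit read from the data; inactive = inhibition below that limit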
Target sequence (P08631 whole entry, looked up): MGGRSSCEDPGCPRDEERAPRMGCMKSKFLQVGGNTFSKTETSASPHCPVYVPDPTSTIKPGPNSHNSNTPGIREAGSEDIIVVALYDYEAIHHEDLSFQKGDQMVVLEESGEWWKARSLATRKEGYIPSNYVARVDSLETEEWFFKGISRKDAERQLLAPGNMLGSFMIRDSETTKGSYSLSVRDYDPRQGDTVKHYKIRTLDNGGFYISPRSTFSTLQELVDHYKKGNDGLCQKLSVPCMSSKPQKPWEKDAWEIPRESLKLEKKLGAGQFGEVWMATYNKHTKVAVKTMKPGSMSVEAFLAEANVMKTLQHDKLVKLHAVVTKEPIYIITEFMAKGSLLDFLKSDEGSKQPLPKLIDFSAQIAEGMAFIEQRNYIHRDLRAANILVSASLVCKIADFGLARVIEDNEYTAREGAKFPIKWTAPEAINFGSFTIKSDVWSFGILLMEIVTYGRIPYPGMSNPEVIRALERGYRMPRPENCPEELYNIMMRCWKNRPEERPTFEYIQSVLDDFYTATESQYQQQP
Runt-CBFb FRET: blocks binding of human RUNX1 Runt domain to CBFb; Q01196+Q13951; 0.46% of 220,000 active; Cerulean-Runt/Venus-CBFb FRET ratio 530/480, 1 h; inhibition, % at 20 µM;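 active = inhibition over about 50% at 20 µM in the single-dose screen, limit read from the data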
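test system = Cerulean-Runt domain fusion protein, energy donor | probe or stimulus = Venus-CBFb binding partner, 100 nM | incubation = two 1 h room-temperature incubations shielded from light | detection = fluorescence energy transfer, 422 nm excitation, 530/480 nm emission | measure = loss of energy transfer signal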
Large screens that a line does not name were inactive. Shown are actives, neighbours in structure and some others; about 2.9% of the full set was active somewhere.

COCCN1C=C(C(=O)OC)C(c2ccccc2C(F)(F)F)C(C(=O)OC)=C1	RanGTP-Impb inh 56, Runt-SMMHC FRET 82, Hck-Nef inh 65, Runt-CBFb FRET 122
O=C(CSc1nc2ccccc2c2c1CCCC2)N1CCOCC1	none (no result: Runt-SMMHC FRET, RBBP9 inh, Hck-Nef inh, Runt-CBFb FRET)
C=CCn1c(-c2cccs2)nc2ccccc21	none (no result: RanGTP-Impb inh)
CC(=O)Nc1ccc(N(C(=O)Cn2nnc3ccccc32)C(C(=O)NC2CCCC2)c2ccc(O)c(O)c2)cc1 (stereo unspecified)	M18AAP inhibitor 64.6
Cc1ccc(NC(=O)c2cccc(NC(=O)CC3SC(N4CCCCC4)=NC3=O)c2)nc1 (stereo unspecified)	none (no result: M18AAP inhibitor, Runt-SMMHC FRET, RBBP9 inh, Hck-Nef inh, Runt-CBFb FRET)
Cc1ccc(C)c(N2CCN(C(=O)c3ccc4nc(-c5ccco5)c(-c5ccco5)nc4c3)CC2)c1	RanGTP-Impb inh 52.2
CCN(CC)S(=O)(=O)c1ccc(N/N=C/c2cccnc2)nc1	none
Cc1c(OCC(=O)OC(C)(C)C)ccc2c3c(c(=O)oc12)CCC3	none
CCCNC(=O)COc1coc(CN2CCN(c3ccccc3F)CC2)cc1=O	none (no result: Runt-SMMHC FRET, RBBP9 inh, Hck-Nef inh, Runt-CBFb FRET)
CSc1ccc(-c2nc3cnccn3c2Nc2ccc3c(c2)OCO3)cc1	none
CCCCCn1c(=O)c2ccccc2n2c(=S)[nH]nc12	none (no result: Runt-SMMHC FRET, RBBP9 inh, Hck-Nef inh, Runt-CBFb FRET)
CCOC(=O)N1CCN(S(=O)(=O)N2CCCC(C(=O)NCCc3ccc(C)cc3)C2)CC1 (stereo unspecified)	none (no result: Runt-SMMHC FRET, RBBP9 inh, Hck-Nef inh, Runt-CBFb FRET)
CCN(C(=O)CN1CCN(c2ccccc2O)CC1)c1c(N)n(Cc2ccccc2)c(=O)[nH]c1=O	M18AAP inhibitor 28.4
O=C(OCC(=O)N1CCN(c2ccccc2)CC1)c1ccccc1NCCO	none (no result: M18AAP inhibitor, Runt-SMMHC FRET, RBBP9 inh, Hck-Nef inh, Runt-CBFb FRET)
O=C(N/N=C/c1cccc([N+](=O)[O-])c1)c1cc(-c2ccc3c4c(cccc24)CC3)n[nH]1	none
CCOc1ccc(NC(=S)N2CCN(CCN3C(=O)c4cccc5cccc(c45)C3=O)CC2)cc1	none
Cc1c(C2C(C#N)=C(N)N(c3ccccc3C#N)C3=C2C(=O)CCC3)cnn1C (stereo unspecified)	none
COCCN1CCN(Cc2cn[nH]c2-c2cc3ccccc3o2)CC1	none
CCN1CCN(c2nc3ccccc3nc2C(C#N)C(=O)OCc2ccccc2)CC1 (stereo unspecified)	RanGTP-Impb inh 20.2
Cc1ccc(S(=O)(=O)NC(=O)COc2ccccc2C(N)=O)cc1	RanGTP-Impb inh 28.0
NC(=O)c1c(NC(=O)Cc2ccccc2)sc2c1CCN(Cc1ccccc1)C2	RanGTP-Impb inh 134 (no result: Runt-SMMHC FRET, RBBP9 inh, Hck-Nef inh, Runt-CBFb FRET)
COc1cccc(NC(=O)CN2C(=O)NC(C)(c3ccc(C)cc3)C2=O)c1 (stereo unspecified)	none (no result: Runt-SMMHC FRET, RBBP9 inh, Hck-Nef inh, Runt-CBFb FRET)
O=C1NC(=S)S/C1=C\c1coc2ccc(O)cc2c1=O	Hck-Nef inh 53
CC(=O)c1sc(N/N=C\c2ccccc2O)nc1C	RanGTP-Impb inh 37.9 (no result: Runt-SMMHC FRET, Runt-CBFb FRET)
CCOC(=O)c1c(N)sc(-c2ccccc2)c1C	none
Cc1cccc(NC(=O)/C(C#N)=C/c2cn(CC(=O)NCc3ccco3)c3ccccc23)c1C	RanGTP-Impb inh 56.7
CCCCSc1nc2sc3c(c2c(=O)n1-c1ccccc1)CCN(C)C3	none (no result: Runt-SMMHC FRET, RBBP9 inh, Hck-Nef inh, Runt-CBFb FRET)
O=C(O)c1ccc(CS(=O)(=O)c2c(Cl)cccc2Cl)o1	none (no result: Runt-SMMHC FRET, RBBP9 inh, Hck-Nef inh, Runt-CBFb FRET)
C=CCn1c2ccccc2c(=O)c2cc(C#CC3(O)CCCCC3)ccc21	RanGTP-Impb inh 161.1 (no result: Runt-SMMHC FRET, RBBP9 inh, Hck-Nef inh, Runt-CBFb FRET)
Cc1ccc(NC(=O)CN2C(=O)S/C(=C/c3ccc(-c4cc(C(=O)O)ccc4C)o3)C2=O)cc1C	RanGTP-Impb inh 36
CCCCN1C=C(C(=O)OC)C(c2ccccc2Cl)C(C(=O)OC)=C1	RanGTP-Impb inh 96, Runt-SMMHC FRET 92
COc1ccc(/C=N/NC(=O)c2ccccc2O)cc1Cn1cc([N+](=O)[O-])cn1	none
CCCCC(=O)Nc1ccc(NC(=O)c2cnccn2)cn1	RanGTP-Impb inh 172
NS(=O)(=O)c1ccc(CCNC(=O)CCCCCn2c(=S)[nH]c3ccc(Br)cc3c2=O)cc1	Hck-Nef inh 50
COc1ccc2nc(N3CCC(O)CC3)c(C#N)cc2c1	RanGTP-Impb inh 51, Runt-SMMHC FRET 75
CC(C)COC(=O)/C(C#N)=C/c1c[nH]c2ccccc12	Runt-SMMHC FRET 51
COc1ccc(-n2nnnc2-c2ccc(S(C)(=O)=O)cc2Cl)cc1	none (no result: Runt-SMMHC FRET, RBBP9 inh, Hck-Nef inh, Runt-CBFb FRET)
Cc1cc(C)n(-c2cc(-n3nc(C)cc3C)ncn2)n1	none
CCCCc1cc(=O)oc2cc(C)cc(OCC(=O)NC(Cc3ccc(Cl)cc3)C(=O)O)c12 (stereo unspecified)	none (no result: Runt-SMMHC FRET, RBBP9 inh, Hck-Nef inh, Runt-CBFb FRET)
CC1Cc2cc(S(=O)(=O)N3CCC(C(N)=O)CC3)ccc2N1C(=O)C1CC1 (stereo unspecified)	RanGTP-Impb inh 18 (no result: Runt-SMMHC FRET, RBBP9 inh, Hck-Nef inh, Runt-CBFb FRET)
CCOC(=O)c1ccc(NC(=O)N2CCN(c3ccccc3OC)CC2)cc1	RanGTP-Impb inh 27.2
COc1ccccc1CCNC(=O)C1CCC(=O)N(C2CCCCCC2)C1 (stereo unspecified)	none (no result: Runt-SMMHC FRET, RBBP9 inh, Hck-Nef inh, Runt-CBFb FRET)
O=C(CCCCl)Oc1ccc2cc(-c3ccc4ccccc4n3)c(=O)oc2c1	RanGTP-Impb inh 102, Runt-SMMHC FRET 86
CC(C)Cc1ccc(/C=C/C(=O)N2CCOCC2)cc1	RanGTP-Impb inh 18
CCCCN1C=C(C(=O)OC)C(c2ccccc2C(F)(F)F)C(C(=O)OC)=C1	RanGTP-Impb inh 94, Runt-SMMHC FRET 62, Runt-CBFb FRET 67
N#CC1=C(N)N(c2ccccc2C#N)C2=C(C(=O)CCC2)C1c1ccsc1 (stereo unspecified)	RanGTP-Impb inh 30
Cc1cc(C)c2c3c(sc2n1)C(c1cccc(F)c1)C(C#N)=C(N)O3 (stereo unspecified)	RanGTP-Impb inh 91, Runt-SMMHC FRET 62, Runt-CBFb FRET 90
